What was measured:
[1] = melting temperature; fluorescence melt of hairpins on a sequencing array, two-state fit, raised by 9.35 °C to match UV melts; conditions: sodium 0.088 M
Outline: (§1)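 Hairpins were imaged by Cy3 fluorescence on a sequenced MiSeq flow cell with annealed Cy3 and quencher oligos, in 50 mM Na-HEPES pH 8.0, 25 mM NaCl, in 2.5 °C steps up to 60 °C. Bootstrapped two-state fits of normalised signals gave melting temperature and folding enthalpy. Four replicates were combined by inverse variance, and fitted temperatures were raised by 9.35 °C to match UV melts.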

[2] = folding enthalpy; higher = less favourable; fluorescence melt of hairpins on a sequencing array, two-state fit; conditions: sodium 0.088 M
Outline: as §1

Sequence	Tm [1] [°C]	folding enthalpy [2] [kcal/mol]
GATTCGAAAGAATC (((((....)))))	51.5	-29.7
GGACGCGAAAGCGGTTCC ((((((....)))..)))	45.7	-11.6
GATCGAACAGTCGATC ((((((....))))))	47.7	-31.4
GGATGTGGAAACGCATCC (((((.(....).)))))	52.2	-41.4
GGTAAACGAAAGTTCACC (((.(((....))).)))	40.4	-28.6
GATCCGGAACCGGATC ((((((....))))))	62.5	-39.9
GCGACCTGTCGC ((((....))))	68.3	-26.5
CGATCGGAAACGAACTCG ((((((....)))..)))	24.4	-9.8
GCGATGCGAAAGCTCCGC (((..((....))..)))	52.5	-19.9
GATCCGCCGCCGGATC ((((((....))))))	59	-42.4
GCGCAGCGAAAGCAGGGC ((.(.((....)).).))	51.2	-10.2
GACCATGGAAACATGGTC (((((((....)))))))	65.1	-43.1
GGTCACGAAAGTGAACC ((((((....))).)))	55.6	-27.2
GCAAAAGGAAACTTTCGC ((.((((....)))).))	31.8	-20.5
GGAGAGGGAAACCCCTCC ((((.((....)).))))	45	-28.6
GATCGTGGCGACGATC ((((((....))))))	61.4	-29.9
GATCACTTGCGTGATC ((((((....))))))	55.9	-40.7
GCGTGCGAAAGCAGTCGC ((((((....)))..)))	53	-20.1
GCCGGCGGAAACACCGGC (((((.(....).)))))	66.8	-44.1
GGCTCAGCGAAAGCTGCC (((..(((....))))))	44.2	-12.3
GTGAAAGAAATTTCAC ((((((....))))))	44.3	-29.4
GCCCGGGGAAACCCAGGC (((.(((....))).)))	52.8	-32.6
GATCTTGGAAACAAGATC (((((((....)))))))	55.9	-42.3
GCCTTCGAAAGAAGAGGC ((((((....)))..)))	46	-23.4

Sequence	Tm [1] [°C]	folding enthalpy [2] [kcal/mol]
GCGGGATCGAAAGATCGC (((..(((....))))))	51	-13.8
GATCCCGGTTGGGATC ((((((....))))))	65.2	-32.4
GCGTCTGGAAACGGATGC ((.((.(....).)).))	44.4	-35.5
GATCTGACTACAGATC ((((((....))))))	49.5	-36.9
GGATTCCGAAAGGATCC (((.(((....))))))	49.6	-29.1
GTCCATCGAAAGATGAC (((.(((....))))))	42.5	-16.9
GGGACCCCGAAAGGGCCC (((..(((....))))))	58.6	-20.3
AATCTGAAAAGATT (((((....)))))	34.7	-13.1
GGAGCTGGAAACAACTCC ((((.((....)).))))	42.6	-31.2
TTCCAGAAATGGAA (((((....)))))	31	-9.36
CGTGCTCGGAAACGAACG (((..(((....))))))	21.2	-5.98
GCCAGGAAACTGGC (((((....)))))	63.2	-38.2
GGACCCGGAAACAGGCCC ((.((.(....).)).))	29	-16.9
GCGGGGCGAAAGCACGGC ((.(.((....)).).))	65.2	-15.7
GGTAATGCGAAAGCAACC (((..(((....))))))	31.6	-11.2
GTTGGGGGAAACTCCAAC (((((.(....).)))))	50.4	-41.2
GCTCAGCGAAAGCAAAGC (((..((....))..)))	38.4	-13.6
TGCCAGAAATGGCA (((((....)))))	55.1	-16.5
GATCTCGGTGGAGATC ((((((....))))))	68.6	-4.26
GATCGAATCTTCGATC ((((((....))))))	54.2	-42.4
GATCCAATGTGGATC ((((((...))))))	50.8	-32.5
GATCAGTTGCCTGATC ((((((....))))))	51.4	-41.1
GGTTGCGGAAACGCGATC (.(.(((....))).).)	41.7	-19.7

— the array DNA melting data of Ke et al. (doi:10.1101/2024.01.08.574731)
